The species named for assay [1] is Rattus norvegicus. Briefly: In vitro agonist activity against [Ca2+] uptake in neonatal rat cultured spinal sensory neurons. It counts as functional. Put shortly:
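Neonatal rat dorsal root ganglia were dissociated with collagenase then trypsin and cultured with 10% horse serum, 1 μg/mL NGF and 48 h of 10^-4 M cytosine arabinoside. Assays used 3–7-day cultures washed in Ca-free HEPES-buffered BSS (pH 7.4). Compound with 10 μCi/mL 45Ca2+ and 1% DMSO was applied for 10 min at room temperature; SDS extract was scintillation counted. Medium-only background; EC50 from ≥6 replicates/concentration.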

Assay [2] is filed under the species Rattus norvegicus. Briefly: In vitro antagonist activity against [Ca2+] uptake in neonatal rat cultured spinal sensory neurons. It counts as functional. Put shortly: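 Cultured neonatal rat DRG neurons (3–7 days old, non-neuronal cells removed with cytosine arabinoside) were washed in Ca-free HEPES BSS, pH 7.4. 45Ca2+ uptake stimulated by a fixed 0.5 μM agent was measured with test compound in 1% DMSO over 10 min at room temperature. Cells were lysed with SDS and scintillation counted. IC50 is 50% reduction of the evoked response, from ≥6 replicates/concentration.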

The term EC50 denotes the concentration that produces a half-maximal response. Read a high EC50 as weaker potency. One may read the IC50 as the concentration that inhibits the measured activity by half. Low readings indicate greater potency, high ones weaker potency.

A value given as a limit tells only on which side of the number the result lay.

Regarding `Oc1cc2c(cc1O)CN(C(=S)NCCc1ccc(Cl)cc1)C2`, it took 550 nM to reach a half-maximal effect in the assay filed under Rattus norvegicus [1] (EC50).

For the compound `COc1cc2c(cc1O)CN(/C(S)=N/CCc1ccc(Cl)cc1)C2`, the EC50 in the assay filed under Rattus norvegicus [1] is above 100000 nM. Moreover, the IC50 in the assay filed under Rattus norvegicus [2] is above 100000 nM.

The compound `CCCCCCCC/N=C(\S)NCc1ccc(O)c(OC)c1` displayed an EC50 in the assay filed under Rattus norvegicus [1] of 60 nM.

Regarding `CCCCCCCC/N=C(\S)N1CCc2c(ccc(O)c2O)C1`, the EC50 in the assay filed under Rattus norvegicus [1] was above 100000 nM. In addition, the IC50 in the assay filed under Rattus norvegicus [2] amounted to 3480 nM.

As to `Oc1ccc2c(c1O)CCN(C(=S)NCCc1ccc(Cl)cc1)C2`, in the assay filed under Rattus norvegicus [1], the EC50 is above 100000 nM. In the assay listed under Rattus norvegicus [2], this compound came in with an IC50 of 440 nM.

In the assay listed under Rattus norvegicus [1], `COc1cc2c(cc1OC)CN(/C(S)=N/CCc1ccc(Cl)cc1)CCC2` gave an EC50 above 100000 nM. Moreover, half-maximal inhibition in the assay filed under Rattus norvegicus [2] (IC50) was put at 6990 nM.

In the case of `Oc1cc2c(cc1O)CN(C(=S)NCCc1ccc(Cl)cc1)CCC2` [CAPSAZEPINE], the EC50 in the assay listed under Rattus norvegicus [1] was above 100000 nM. This compound also yielded an IC50 in the assay filed under Rattus norvegicus [2] of 420 nM.

With `Oc1ccc(CNC(=S)NCCc2ccc(Cl)cc2)cc1O`, the response in the assay listed under Rattus norvegicus [1] was half-maximal at 100 nM (EC50).

Compound `CCCCCCCC/N=C(\S)N1CCc2cc(O)c(O)cc2C1` came in with an EC50 in the assay filed under Rattus norvegicus [1] of 740 nM.

As to `COc1cc2c(cc1O)CCN(/C(S)=N/CCc1ccc(Cl)cc1)C2`, a half-maximal effect in the assay filed under Rattus norvegicus [1] (EC50) was put at 1090 nM. In the assay listed under Rattus norvegicus [2], it took 1230 nM to reach half-maximal inhibition (IC50).

As for `COc1cc2c(cc1O)CN(/C(S)=N/CCc1ccc(Cl)cc1)CC2`, the EC50 in the assay filed under Rattus norvegicus [1] worked out at 1230 nM.

On to `Oc1cc2c(cc1O)CN(C(=S)NCCc1ccc(Cl)cc1)CC2`, for which, in the assay filed under Rattus norvegicus [1], the EC50 was 290 nM.

In turn, `COc1cc(C/N=C(\S)NCCc2ccc(Cl)cc2)ccc1O` had an EC50 in the assay filed under Rattus norvegicus [1] of 60 nM.

Source of the values: ChEMBL document CHEMBL1127740, “The discovery of capsazepine, the first competitive antagonist of the sensory neuron excitants capsaicin and resiniferatoxin” (J Med Chem, 1994).
